The subject of data set [1] is Mus musculus. Nature of the data set: Anticonvulsant activity in Kunming mouse assessed as protection against maximal electroshock-induced seizures at 30 mg/kg, ip after 0.5 hrs. Also on record: dose 30 mg/kg. It is filed as functional, organism-based. For orientation: In the maximal electroshock model the usual endpoint is tonic extension of the hind limbs.
The subject of data set [2] is Mus musculus. Description: Anticonvulsant activity in Kunming mouse assessed as protection against maximal electroshock-induced seizures at 100 mg/kg, ip after 0.5 hrs. Also on record: dose 100 mg/kg. It is filed as functional, organism-based.
The subject of data set [3] is Mus musculus. Description: Anticonvulsant activity in Kunming mouse assessed as protection against maximal electroshock-induced seizures at 30 mg/kg, ip after 4 hrs. Also on record: dose 30 mg/kg. It is filed as functional, organism-based.
Data set [4] concerns Mus musculus. Description: Anticonvulsant activity in Kunming mouse assessed as protection against maximal electroshock-induced seizures at 300 mg/kg, ip after 4 hrs. It is filed as functional, organism-based. Also on record: dose 300 mg/kg.
Data set [5] deals with Mus musculus. Nature of the data set: Anticonvulsant activity in Kunming mouse assessed as protection against subcutaneous pentylenetetrazole-induced seizures at 30 mg/kg, ip after 0.5 hrs. It is filed as functional, organism-based. Also on record: dose 30 mg/kg. The gist of the method: (§1)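 Male Kunming mice (20 ± 2.0 g) received the compound ip as a suspension in 0.5% methylcellulose at 30, 100 or 300 mg/kg, one to four mice per dose. Pentylenetetrazole in 0.9% saline was given sc at 0.5 h and 4.0 h after dosing. Protection meant no threshold seizure (one clonic spasm episode of at least 5 s). Scored as protected/tested.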

Data set [6] relates to Mus musculus. Nature of the data set: Anticonvulsant activity in Kunming mouse assessed as protection against subcutaneous pentylenetetrazole-induced seizures at 30 mg/kg, ip after 4 hrs. It is filed as functional, organism-based. Also on record: dose 30 mg/kg. Summed up: as §1
The test system of data set [7] is Mus musculus. Description: Anticonvulsant activity in Kunming mouse assessed as protection against subcutaneous pentylenetetrazole-induced seizures at 100 mg/kg, ip after 4 hrs. It is filed as functional, organism-based. Also on record: dose 100 mg/kg. Summed up: as §1
In data set [8] the test system is Mus musculus. Nature of the data set: Neurotoxicity in Kunming mouse assessed as minimum motor impairment at 30 mg/kg, ip after 0.5 hrs by rotarod test. It is filed as toxicity, organism-based. Also on record: dose 30 mg/kg, route intraperitoneal. Particulars: in vivo. Summed up:
(§2)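 Rotorod neurotoxicity in male Kunming mice (20 ± 2.0 g) given ip doses of 30, 100 or 300 mg/kg as a suspension in 0.5% methylcellulose, one to four mice per dose. Motor impairment was examined at 0.5 h and 4.0 h after injection. Reported as number of animals showing toxicity/number tested.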
In general terms: The rotarod test checks motor coordination on a turning rod.

Data set [9] has as its system Mus musculus. Nature of the data set: Neurotoxicity in Kunming mouse assessed as minimum motor impairment at 100 mg/kg, ip after 0.5 hrs by rotarod test. Particulars: in vivo. It is filed as toxicity, organism-based. Also on record: dose 100 mg/kg, route intraperitoneal. Summed up: as §2
Data set [10] relates to Mus musculus. Nature of the data set: Neurotoxicity in Kunming mouse assessed as minimum motor impairment at 300 mg/kg, ip after 0.5 hrs by rotarod test. Also on record: dose 300 mg/kg, route intraperitoneal. It is filed as toxicity, organism-based. Particulars: in vivo. The gist of the method:
as §2

Data set [11] relates to Mus musculus. Description: Neurotoxicity in Kunming mouse assessed as minimum motor impairment at 30 mg/kg, ip after 4 hrs by rotarod test. It is filed as toxicity, organism-based. Also on record: dose 30 mg/kg, route intraperitoneal. Particulars: in vivo. The gist of the method: as §2
Data set [12] deals with Mus musculus. Description: Neurotoxicity in Kunming mouse assessed as minimum motor impairment at 100 mg/kg, ip after 4 hrs by rotarod test. It is filed as toxicity, organism-based. Particulars: in vivo. Also on record: dose 100 mg/kg, route intraperitoneal. Summed up:
as §2

For data set [13], the system named is Mus musculus. Nature of the data set: Neurotoxicity in Kunming mouse assessed as minimum motor impairment at 300 mg/kg, ip after 4 hrs by rotarod test. Also on record: dose 300 mg/kg, route intraperitoneal. It is filed as toxicity, organism-based. Particulars: in vivo. The gist of the method:
as §2

Data set [14] concerns Rattus norvegicus. Nature of the data set: Neurotoxicity in Kunming rat assessed as minimum motor impairment at 30 mg/kg, po after 0.25 hrs by rotarod test. It is filed as toxicity, organism-based. Also on record: dose 30 mg/kg, route oral. Particulars: in vivo. The gist of the method: (§3)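 Rotorod neurotoxicity in male Kunming rats (250 ± 5.0 g) given 30 mg/kg po, four rats per compound. Motor impairment was assessed at 0.25, 0.5, 1, 2 and 4 h after oral administration.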

For data set [15], the system named is Rattus norvegicus. Description: Neurotoxicity in Kunming rat assessed as minimum motor impairment at 30 mg/kg, po after 0.5 hrs by rotarod test. It is filed as functional, organism-based. Also on record: dose 30 mg/kg. The gist of the method:
as §3

The test system of data set [16] is Rattus norvegicus. Nature of the data set: Neurotoxicity in Kunming rat assessed as minimum motor impairment at 30 mg/kg, po after 1 hr by rotarod test. Also on record: dose 30 mg/kg. It is filed as functional, organism-based. Summed up:
as §3

Data set [17] has as its system Rattus norvegicus. Nature of the data set: Neurotoxicity in Kunming rat assessed as minimum motor impairment at 30 mg/kg, po after 2 hrs by rotarod test. Also on record: dose 30 mg/kg. It is filed as functional, organism-based. Summed up:
as §3

Data set [18] relates to Rattus norvegicus. Nature of the data set: Neurotoxicity in Kunming rat assessed as minimum motor impairment at 30 mg/kg, po after 4 hrs by rotarod test. It is filed as functional, organism-based. Also on record: dose 30 mg/kg. The gist of the method: as §3
For data set [19], the system named is Rattus norvegicus. Description: Anticonvulsant activity in Kunming rat assessed as protection against subcutaneous pentylenetetrazole-induced seizures at 30 mg/kg, po after 0.5 hrs. It is filed as functional.
Data set [20] deals with Rattus norvegicus. Description: Anticonvulsant activity in Kunming rat assessed as protection against subcutaneous pentylenetetrazole-induced seizures at 30 mg/kg, po after 1 hr. It is filed as functional.
The test system of data set [21] is Mus musculus. Description: Anticonvulsant activity in Kunming mouse assessed as protection against maximal electroshock-induced seizures at 100 mg/kg, ip after 4 hrs. It is filed as functional, organism-based. Also on record: dose 100 mg/kg.
For data set [22], the system named is Mus musculus. Description: Anticonvulsant activity in Kunming mouse assessed as protection against subcutaneous pentylenetetrazole-induced seizures at 100 mg/kg, ip after 0.5 hrs. Also on record: dose 100 mg/kg. It is filed as functional, organism-based. The gist of the method:
as §1

Data set [23] deals with Mus musculus. Description: Anticonvulsant activity in Kunming mouse assessed as protection against subcutaneous pentylenetetrazole-induced seizures at 300 mg/kg, ip after 0.5 hrs. It is filed as functional, organism-based. Also on record: dose 300 mg/kg. Summed up: as §1
In data set [24] the test system is Rattus norvegicus. Nature of the data set: Anticonvulsant activity in Kunming rat assessed as protection against maximal electroshock-induced seizures at 30 mg/kg, po after 0.25 hrs. It is filed as functional. Summed up: (§4)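 Male Kunming rats (250 ± 5.0 g) were dosed orally at 30 mg/kg, four rats per compound. Seizures were induced by a 150-mA corneal current for 0.2 s at 0.25, 0.5, 1, 2 and 4 h after dosing. Readout was the number of rats out of four protected against hindlimb tonic extension.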

The subject of data set [25] is Rattus norvegicus. Nature of the data set: Anticonvulsant activity in Kunming rat assessed as protection against maximal electroshock-induced seizures at 30 mg/kg, po after 0.5 hrs. It is filed as functional. The gist of the method:
as §4

The subject of data set [26] is Rattus norvegicus. Nature of the data set: Anticonvulsant activity in Kunming rat assessed as protection against maximal electroshock-induced seizures at 30 mg/kg, po after 1 hr. It is filed as functional. Summed up:
as §4

In data set [27] the test system is Rattus norvegicus. Description: Anticonvulsant activity in Kunming rat assessed as protection against maximal electroshock-induced seizures at 30 mg/kg, po after 2 hrs. It is filed as functional. Summed up:
as §4

The subject of data set [28] is Rattus norvegicus. Description: Anticonvulsant activity in Kunming rat assessed as protection against maximal electroshock-induced seizures at 30 mg/kg, po after 4 hrs. It is filed as functional. The gist of the method:
as §4

The subject of data set [29] is Mus musculus. Description: Anticonvulsant activity in ip dosed Kunming mouse assessed as protection against maximal electroshock-induced seizures. It is filed as functional. The gist of the method:
(§5)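 Quantitative phase-II study in groups of 10 male Kunming mice. A range of ip doses in 0.5% carboxymethyl cellulose-0.9% saline (0.1 ml) was given until at least three points fell within 10–90% seizure protection (MES or scPTZ) or minimal neurotoxicity. Rotorod toxicity was read 30 min after dosing.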

Data set [30] relates to Mus musculus. Nature of the data set: Anticonvulsant activity in ip dosed Kunming mouse assessed as protection against subcutaneous pentylenetetrazole-induced seizures. It is filed as functional. Summed up:
as §5

Data set [31] is described as follows: Neurotoxicity in ip dosed Kunming mouse assessed as minimum motor impairment by rotarod test. It is filed as toxicity, organism-based. Particulars: in vivo. Summed up:
as §5

Data set [32] concerns Mus musculus. Nature of the data set: Protective index, ratio of TD50 for neurotoxicity in ip dosed Kunming mouse to ED50 for Kunming mouse by MES test. It is filed as functional.
In data set [33] the test system is Mus musculus. Description: Protective index, ratio of TD50 for neurotoxicity in ip dosed Kunming mouse to ED50 for Kunming mouse by sPTZ test. It is filed as functional.
For data set [34], the system named is Mus musculus. Description: Anticonvulsant activity in ip dosed Kunming mouse assessed as time peak effect. It is filed as functional.

The structures appear in SMILES notation. Calls of active or inactive are those of the source.

Consider `COc1cccc(C2CC23NC(=O)N(C)C3=O)c1OC` (configuration not stated), for which the outcome with Mus musculus [1], in the data set on Mus musculus [2] and in the data set with Mus musculus [4] was Active. Further, the result with Mus musculus [3], in the data set on Mus musculus [5], in the data set with Mus musculus [6], in the data set with Mus musculus [7] and with Rattus norvegicus [20] was inactive. The Activity result is “Non-toxic” in the data set with Mus musculus [8]; “Non-toxic” in the data set on Mus musculus [9]; “Toxic” in the data set with Mus musculus [10]; “Non-toxic” with Mus musculus [11]; “Non-toxic” in the data set with Mus musculus [12]; “Non-toxic” in the data set with Mus musculus [13]. The Activity entry was “Non-toxic” with Rattus norvegicus [14]; “Not toxic” in the data set on Rattus norvegicus [15]; “Not toxic” in the data set on Rattus norvegicus [16]; “Not toxic” in the data set on Rattus norvegicus [17]; “Not toxic” with Rattus norvegicus [18]; 25% in the data set on Rattus norvegicus [19].
With `CN1C(=O)NC2(CC2c2ccc(S(C)(=O)=O)cc2)C1=O` (configuration not stated), the outcome in the data set with Mus musculus [1], with Mus musculus [21], in the data set with Mus musculus [4], in the data set on Mus musculus [5], with Mus musculus [22] and in the data set on Mus musculus [23] was Active. Besides, the outcome in the data set with Mus musculus [6] and in the data set on Rattus norvegicus [24] was inactive. Moreover, the Activity entry in the data set on Mus musculus [8] is “Non-toxic”; in the data set with Mus musculus [9] it was “Non-toxic”; in the data set on Mus musculus [11] it was “Non-toxic”; in the data set on Mus musculus [12], “Non-toxic”; in the data set with Mus musculus [13] it was “Non-toxic”; in the data set with Rattus norvegicus [25] it was 50%. For the same compound, the Activity was 50% in the data set with Rattus norvegicus [26]; 75% in the data set on Rattus norvegicus [27]; 75% in the data set on Rattus norvegicus [28]; “Non-toxic” in the data set with Rattus norvegicus [14]; “Not toxic” in the data set with Rattus norvegicus [15]; “Not toxic” with Rattus norvegicus [16]. In addition, the Activity result is “Not toxic” with Rattus norvegicus [17], “Not toxic” in the data set on Rattus norvegicus [18] and 25% in the data set on Rattus norvegicus [20]. Also, the figures for the ED50 in the data set on Mus musculus [29] and with Mus musculus [30] were 12.5 mg/kg and 427 mg/kg, respectively. Besides, in data set [31], the TD50 was 310 mg/kg. The PI in the data set on Mus musculus [32] is on record as 24.8; in the data set on Mus musculus [33], 0.73. Moreover, in the data set with Mus musculus [34], the Time was found to be 0.5 h.
For the compound `O=C1NC(=O)C(c2ccccc2)(c2ccccc2)N1` [PHENYTOIN], the result with Rattus norvegicus [25] was Active. Also, the ED50 with Mus musculus [30] was > 300 mg/kg. The Time with Mus musculus [34] came to 2 h.

As a reminder, the ED50 is the dose at which the effect has come halfway, by size or by number of responders. A word on the TD50: it is the 50% point of the dose-response relation for the toxic effect studied.

For the origin of these results see ChEMBL document CHEMBL1240414, “Synthesis and anticonvulsant activity of new 6-methyl-1-substituted-4,6-diazaspiro[2.4]heptane-5,7-diones” (Eur J Med Chem, 2010).
